Data on 31 molecules can be found in ChEMBL document CHEMBL3351558, “Picomolar Inhibitors of HIV-1 Reverse Transcriptase: Design and Crystallography of Naphthyl Phenyl Ethers” (ACS Med Chem Lett, 2014).

Each structure is given as a SMILES string. In brackets after ≈: the same amount, converted by molar mass.

Data set [1] concerns Human immunodeficiency virus 1. In words: Antiviral activity against wild type HIV1 3B infected in human MT2 cells assessed as protection from virus-induced cytopathicity by MTT assay. The conditions noted are these: Human immunodeficiency virus 1, 3B. Type of data set: functional, organism-based. (In general: Damage to the host cells serves as the signal in cytopathic effect assays.)

The subject of data set [2] is Human immunodeficiency virus 1. The data set is described as follows: Antiviral activity against wild type HIV1 harboring reverse transcriptase Y181C mutant infected in human MT2 cells assessed as protection from virus-induced cytopathicity by MTT assay. Type of data set: functional, organism-based.
In data set [3] the test system is Human immunodeficiency virus 1. In words: Antiviral activity against wild type HIV1 harboring reverse transcriptase K103N/Y181C mutant infected in human MT2 cells assessed as protection from virus-induced cytopathicity by MTT assay. Type of data set: functional, organism-based.
Data set [4] is described as follows: Cytotoxicity against human MT2 cells assessed as reduction in cell viability by MTT assay. Type of data set: cell-based.
The nature of data set [5]: Aqueous solubility of the compound at pH 6.5 after 48 hrs by shake-flask method. Type of data set: physicochemical. The procedure, abridged: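 Shake-flask method: excess solid stirred in Britton–Robinson buffer, pH 6.5, for 48 h at 25 °C. The supernatant was passed through a 0.2 μm filter and quantified by UV–vis spectrophotometry. Piroxicam served as the control.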

Where [6] appears, read: Human immunodeficiency virus 1, MT2, read-out: EC50.

By EC50 is commonly meant the concentration at which the effect is half-maximal. A word on the CC50: it is the concentration at which the toxic effect on the cells reaches its halfway point. For orientation: thermodynamic solubility means the concentration in solution at equilibrium with solid. Consider `N#Cc1cc2c(Oc3ccc(F)cc3OCCn3ccc(=O)[nH]c3=O)cc(F)cn2c1`, for which the EC50 in data set [1] turned out to be 0.4 nM; in data set [2] (setting [6]), 250 nM; in data set [3] (setting [6]), 10 nM. Moreover, the CC50 in data set [4] was 50000 nM. The solubility (thermodynamic) at 48 h in data set [5] was 43.8 µg/mL (≈ 103 µM).

As for `CN1C(C(=O)Nc2ccccn2)=C(O)c2ccccc2S1(=O)=O` [PIROXICAM], the thermodynamic solubility at 48 h in data set [5] was found to be 5 µg/mL (≈ 15.1 µM).

`N#Cc1ccc2c(Oc3ccc(Cl)cc3OCCn3ccc(=O)[nH]c3=O)cccc2c1`: the EC50 amounted to 1.5 nM in data set [1], 48 nM in data set [2] (setting [6]) and 150 nM in data set [3] (setting [6]). Moreover, the CC50 in data set [4] was above 100000 nM.

Turning to `N#C/C=C/c1cc(Cl)cc(Oc2ccccc2OCCn2ccc(=O)[nH]c2=O)c1`, the results for the EC50 in data set [1], in data set [2] (setting [6]) and in data set [3] (setting [6]) were 0.31 nM, 46 nM and 24 nM, respectively. For the same molecule, the CC50 in data set [4] turned out to be 18000 nM. The molecule further had a thermodynamic solubility at 48 h in data set [5] of 510 µg/mL (≈ 1240 µM).

As for `N#Cc1ccc2c(Oc3ccc(F)cc3OCCn3ccc(=O)[nH]c3=O)cccc2c1`, the EC50 was 0.49 nM in data set [1], 10 nM in data set [2] (setting [6]) and 48 nM in data set [3] (setting [6]). For the same molecule, in data set [4], the CC50 was above 100000 nM.

On to `O=c1ccn(CCOc2ccccc2Oc2cccc3cc(Cl)ccc23)c(=O)[nH]1`, for which the figures for the EC50 in data set [1], in data set [2] (setting [6]) and in data set [3] (setting [6]) were 14 nM, 1000 nM and 710 nM, respectively. For the same molecule, the CC50 in data set [4] is above 100000 nM.

On to `N#Cc1cc2c(Oc3ccc(F)cc3OCCn3ccc(=O)[nH]c3=O)cc(Cl)cn2c1`, for which the figures for the EC50 in data set [1], in data set [2] (setting [6]) and in data set [3] (setting [6]) were 2.5 nM, 160 nM and 110 nM, respectively. Also, in data set [4], the CC50 is 15000 nM.

For the molecule `N#Cc1cc2c(Oc3ccccc3OCCn3ccc(=O)[nH]c3=O)cccc2[nH]1`, the results for the EC50 in data set [1], in data set [2] (setting [6]) and in data set [3] (setting [6]) were 56 nM, 38000 nM and 5500 nM, respectively. For the same molecule, the CC50 in data set [4] came to 72000 nM.

Consider `N#Cc1ccc2c(Oc3ccc(Cl)cc3OCCn3ccc(=O)[nH]c3=O)cc(F)cc2c1`, for which the figures for the EC50 in data set [1], in data set [2] (setting [6]) and in data set [3] (setting [6]) were 5 nM, 32 nM and 150 nM, respectively. Moreover, the CC50 in data set [4] turned out to be 18000 nM.

Take `N#Cc1ccc2c(Oc3ccccc3OCCn3ccc(=O)[nH]c3=O)cc(F)cc2c1`: the EC50 in data set [1] stood at 1.1 nM; in data set [2] (setting [6]) it was 8 nM; in data set [3] (setting [6]), 6 nM. The CC50 in data set [4] is above 100000 nM.

For the molecule `N#Cc1ccc2c(Oc3ccccc3OCCn3ccc(=O)[nH]c3=O)cccc2c1`, the figures for the EC50 in data set [1], in data set [2] (setting [6]) and in data set [3] (setting [6]) were 0.53 nM, 19 nM and 15 nM, respectively. Besides, the CC50 in data set [4] was above 100000 nM. This molecule also showed a solubility (thermodynamic) at 48 h in data set [5] of 4.3 µg/mL (≈ 10.8 µM).

Consider `N#Cc1ccc2c(Oc3ccc(F)cc3OCCn3ccc(=O)[nH]c3=O)cc(F)cc2c1`, for which the results for the EC50 in data set [1], in data set [2] (setting [6]) and in data set [3] (setting [6]) were 1.9 nM, 5.6 nM and 21 nM, respectively. Further, the CC50 in data set [4] is above 100000 nM.

Consider `O=c1ccn(CCOc2ccccc2Oc2cccc3ccccc23)c(=O)[nH]1`, for which the EC50 stood at 60 nM in data set [1], 5700 nM in data set [2] (setting [6]) and 5000 nM in data set [3] (setting [6]). In data set [4], the CC50 came out at 80000 nM.

For `Cc1ccc2c(Oc3ccccc3OCCn3ccc(=O)[nH]c3=O)cccc2c1`, the concentration for a half-maximal effect (EC50) in data set [1] was 250 nM; in data set [2] (setting [6]), 12000 nM; in data set [3] (setting [6]), 15000 nM. In data set [4], the CC50 worked out at 40000 nM.

On to `N#Cc1ccc2c(Oc3ccc(Cl)cc3OCCn3ccc(=O)[nH]c3=O)cc(Cl)cc2c1`, for which the EC50 stood at 11 nM in data set [1], 49 nM in data set [2] (setting [6]) and 250 nM in data set [3] (setting [6]). The CC50 in data set [4] worked out at 20000 nM.

Consider `N#Cc1cc2c(Oc3ccccc3OCCn3ccc(=O)[nH]c3=O)cc(Cl)cn2c1`, for which the EC50 in data set [1] is 3.7 nM; in data set [2] (setting [6]), 220 nM; in data set [3] (setting [6]) it was 22 nM. Further, the CC50 in data set [4] was found to be 39000 nM.

With `N#C/C=C/c1cc(F)cc(Oc2ccc(F)cc2OCCn2ccc(=O)[nH]c2=O)c1`, the EC50 in data set [2] (setting [6]) was 16 nM; in data set [3] (setting [6]), 85 nM. Moreover, the solubility (thermodynamic) at 48 h in data set [5] was determined as 10.8 µg/mL (≈ 26.3 µM).

Turning to `Cc1ccnc2c1NC(=O)c1cccnc1N2C1CC1` [NEVIRAPINE], the EC50 result in data set [2] (mt2) and in data set [3] (mt2) was “Not Active” throughout. The CC50 in data set [4] was above 100000 nM.

In the case of `N#Cc1cc2c(Oc3ccccc3OCCn3ccc(=O)[nH]c3=O)cc(Cl)cc2[nH]1`, the EC50 came to 340 nM in data set [1], 27000 nM in data set [2] (setting [6]) and 2700 nM in data set [3] (setting [6]). The CC50 in data set [4] stood at 81000 nM.

On to `N#Cc1ccc2c(Oc3ccc(F)cc3OCCn3ccc(=O)[nH]c3=O)cc(Cl)cc2c1`, for which the results for the EC50 in data set [1], in data set [2] (setting [6]) and in data set [3] (setting [6]) were 4.5 nM, 5.3 nM and 46 nM, respectively. Besides, the 50% cytotoxic concentration (CC50) in data set [4] is 16000 nM.

In the case of `N#Cc1cc2c(Oc3ccc(F)cc3OCCn3ccc(=O)[nH]c3=O)cccn2c1`, the EC50 in data set [1] worked out at 2.7 nM; in data set [2] (setting [6]) it was 600 nM; in data set [3] (setting [6]), 220 nM. Besides, the CC50 in data set [4] was determined as 100000 nM.

With `N#Cc1cc2c(Oc3ccccc3OCCn3ccc(=O)[nH]c3=O)cc(Cl)cc2o1`, the EC50 in data set [1] is 19 nM; in data set [2] (setting [6]) it was 1900 nM; in data set [3] (setting [6]), 260 nM. Further, in data set [4], the CC50 was above 100000 nM.

Consider `N#Cc1cc2c(Oc3ccc(Cl)cc3OCCn3ccc(=O)[nH]c3=O)cccc2o1`, for which the results for the EC50 in data set [1], in data set [2] (mt2) and in data set [3] (mt2) were 7 nM, “Not Active” and “Not Active”, respectively. In addition, the CC50 in data set [4] came to 7000 nM.

With `N#Cc1cc2c(Oc3ccccc3OCCn3ccc(=O)[nH]c3=O)cccc2o1`, the EC50 in data set [1] was 18 nM; in data set [2] (mt2) it was “Not Active”; in data set [3] (setting [6]), 420 nM. For the same molecule, the CC50 in data set [4] was above 100000 nM.

As to `N#Cc1cc2c(Oc3ccc(F)cc3OCCn3ccc(=O)[nH]c3=O)cccc2o1`, the EC50 in data set [1] was determined as 40 nM; in data set [2] (setting [6]), 3500 nM; in data set [3] (setting [6]), 4000 nM. Besides, in data set [4], the CC50 is above 100000 nM.

Regarding `N#C/C=C/c1cc(Cl)cc(Oc2ccc(Cl)cc2OCCn2ccc(=O)[nH]c2=O)c1`, the EC50 came out at 49 nM in data set [2] (setting [6]) and 220 nM in data set [3] (setting [6]).

With `N#Cc1cc2c(Oc3ccccc3OCCn3ccc(=O)[nH]c3=O)cccn2c1`, the EC50 in data set [1] is 0.38 nM; in data set [2] (setting [6]), 310 nM; in data set [3] (setting [6]), 11 nM. For the same molecule, the CC50 in data set [4] is above 100000 nM.

On to `N#Cc1ccc2c(Oc3ccccc3OCCn3ccc(=O)[nH]c3=O)cc(Cl)cc2c1`, for which the EC50 in data set [1] amounted to 2.2 nM; in data set [2] (setting [6]) it was 13 nM; in data set [3] (setting [6]) it was 7.5 nM. Moreover, in data set [4], the CC50 was determined as 24000 nM.

Regarding `O=c1ccn(CCOc2ccccc2Oc2cc(Cl)cc3cc(Cl)ccc23)c(=O)[nH]1`, the EC50 in data set [1] was found to be 38 nM; in data set [2] (setting [6]), 430 nM; in data set [3] (setting [6]), 520 nM. Also, the CC50 in data set [4] was 45000 nM.

Regarding `Cc1cc(Oc2ccccc2OCCn2ccc(=O)[nH]c2=O)c2cc(C#N)[nH]c2c1`, the EC50 in data set [1] was 10 nM; in data set [2] (mt2), “Not Active”; in data set [3] (setting [6]) it was 800 nM. Further, the CC50 in data set [4] was determined as 1200 nM.

With `N#Cc1cc2c(Oc3ccccc3OCCn3ccc(=O)[nH]c3=O)cc(F)cn2c1`, the EC50 in data set [1] came out at 0.7 nM; in data set [2] (setting [6]), 170 nM; in data set [3] (setting [6]), 68 nM. Also, the CC50 in data set [4] stood at 40000 nM.
